Data: ChEMBL document CHEMBL3120154, “2-[N-Alkyl(R-phenyl)-aminomethyl]-3-phenyl-7-trifluoromethylquinoxalines as anticancer agents inhibitors of folate enzymes” (Eur J Med Chem, 2014)
pKi: −log10 of the molar value.

Tests used:
HL-60(TB) = assay: Cytotoxicity against human HL-60(TB) cells at 10^-4 M after 48 hrs by SRB assay; format: functional; conditions: HL-60, 48 h, read-out: GI
Method in brief: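 NCI 60-human-tumour-cell-line screen run over a 5-log dose range (100, 10, 1, 0.1 and 0.01 µM). Cells were exposed to drug for 48 h. Growth was estimated by sulforhodamine B protein staining. Values are percent growth inhibition at each concentration, relative to untreated control cells.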

HCT-116 = assay: Cytotoxicity against human HCT116 cells at 10^-4 M after 48 hrs by SRB assay; format: functional; conditions: HCT-116, 48 h, read-out: GI
Method in brief: (§1)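 Run by NCI on its 60-line human tumor cell panel, after a three-cell-line prescreen. Cells were exposed to drug for 48 h over a 5-log range: 100, 10, 1, 0.1 and 0.01 micromolar. Growth was estimated by sulforhodamine B (SRB) protein staining. Percent growth inhibition (I%) was recorded at each concentration relative to untreated control cells.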

A498 = assay: Cytotoxicity against human A498 cells at 10^-4 M after 48 hrs by SRB assay; format: functional; conditions: A498, 48 h, read-out: GI; method in brief: as §1
PC-3 = assay: Cytotoxicity against human PC3 cells at 10^-4 M after 48 hrs by SRB assay; format: functional; conditions: PC-3, 48 h, read-out: GI
Method in brief: (§2)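 Second-stage screen in the 60-cell-line human tumor panel at NCI, over a 5-log range (100, 10, 1, 0.1, 0.01 micromolar). Cells were exposed to drug for 48 h and growth was estimated with a sulforhodamine B protein stain. The value is percent growth inhibition at each concentration.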

MCF7 [1] = assay: Cytotoxicity against human MCF7 cells assessed as cell growth at 10^-4 M after 48 hrs by alamar blue assay relative to untreated control; format: functional; conditions: MCF7, 48 h, read-out: Activity
Method in brief: (§3)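 Three-cell-line prescreen. Each line was inoculated and preincubated on a microtiter plate, then the agent was added at a single concentration (10^-4 or 10^-5 M) and incubated 48 h. Endpoint was measured with alamar blue, and growth is reported as a percentage of untreated control cells.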

SF-295 = assay: Cytotoxicity against human SF295 cells at 10^-4 M after 48 hrs by SRB assay; format: functional; conditions: SF-295, 48 h, read-out: GI; method in brief: as §2
NCI/ADR-RES = assay: Cytotoxicity against human NCI/ADR-RES cells at 10^-4 M after 48 hrs by SRB assay; format: functional; conditions: read-out: GI
Method in brief: (§4)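 Run in the NCI 60-cell-line screen after a three-line prescreen. Cells got a 48 h drug exposure; viability/growth was estimated with the sulforhodamine B protein assay. Growth inhibition (I%) was recorded at 100, 10, 1, 0.1 and 0.01 micromolar. Percent growth is relative to untreated control cells, and negative values indicate cell kill.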

[2] = Cytotoxicity against human Hs578T cells at 10^-4 M after 48 hrs by SRB assay; format: functional; conditions: Hs-578T, read-out: GI; method in brief: as §1
COLO 205 = assay: Cytotoxicity against human COLO205 cells at 10^-4 M after 48 hrs by SRB assay; format: functional; conditions: COLO 205, 48 h, read-out: GI; method in brief: as §1
SNB-19 = assay: Cytotoxicity against human SNB19 cells at 10^-4 M after 48 hrs by SRB assay; format: functional; conditions: SNB-19, 48 h, read-out: GI; method in brief: as §2
SK-MEL-28 = assay: Cytotoxicity against human SK-MEL-28 cells at 10^-4 M after 48 hrs by SRB assay; format: functional; conditions: SK-MEL-28, 48 h, read-out: GI; method in brief: as §2
SK-MEL-2 = assay: Cytotoxicity against human SK-MEL-2 cells at 10^-4 M after 48 hrs by SRB assay; format: functional; conditions: SK-MEL-2, 48 h, read-out: GI; method in brief: as §2
SN12C = assay: Cytotoxicity against human SN12C cells at 10^-4 M after 48 hrs by SRB assay; format: functional; conditions: read-out: GI; method in brief: as §2
OVCAR-3 = assay: Cytotoxicity against human OVCAR3 cells at 10^-4 M after 48 hrs by SRB assay; format: functional; conditions: OVCAR-3, 48 h, read-out: GI; method in brief: as §4
[3] = Cytotoxicity against human OVCAR4 cells at 10^-4 M after 48 hrs by SRB assay; format: functional; conditions: OVCAR-4, 48 h, read-out: GI; method in brief: as §2
LOX IMVI = assay: Cytotoxicity against human LOXIMVI cells at 10^-4 M after 48 hrs by SRB assay; format: functional; conditions: read-out: GI; method in brief: as §4
MOLT-4 = assay: Cytotoxicity against human MOLT4 cells at 10^-4 M after 48 hrs by SRB assay; format: functional; conditions: MOLT-4, 48 h, read-out: GI; method in brief: as §4
IGROV-1 = assay: Cytotoxicity against human IGROV1 cells at 10^-4 M after 48 hrs by SRB assay; format: functional; conditions: IGROV-1, 48 h, read-out: GI; method in brief: as §1
SNB-75 = assay: Cytotoxicity against human SNB75 cells at 10^-4 M after 48 hrs by SRB assay; format: functional; conditions: SNB-75, 48 h, read-out: GI; method in brief: as §2
KM12 = assay: Cytotoxicity against human KM12 cells at 10^-4 M after 48 hrs by SRB assay; format: functional; conditions: KM12, 48 h, read-out: GI; method in brief: as §4
SK-OV-3 = assay: Cytotoxicity against human SKOV3 cells at 10^-4 M after 48 hrs by SRB assay; format: functional; conditions: SK-OV-3, 48 h, read-out: GI; method in brief: as §2
CCRF-CEM = assay: Cytotoxicity against human CCRF-CEM cells at 10^-6 M after 48 hrs by SRB assay; format: functional; conditions: read-out: GI; method in brief: as §1
MCF7 [4] = assay: Cytotoxicity against human MCF7 cells at 10^-4 M after 48 hrs by SRB assay; format: functional; conditions: MCF7, 48 h, read-out: GI; method in brief: as §4
OVCAR-8 = assay: Cytotoxicity against human OVCAR8 cells at 10^-6 M after 48 hrs by SRB assay; format: functional; conditions: OVCAR-8, 48 h, read-out: GI; method in brief: as §2
Dihydrofolate reductase = biological target: T1, Dihydrofolate reductase (Homo sapiens, UniProt P00374); assay: Competitive inhibition of human dihydrofolate reductase by spectrophotometry
T1 sequence (P00374 whole entry): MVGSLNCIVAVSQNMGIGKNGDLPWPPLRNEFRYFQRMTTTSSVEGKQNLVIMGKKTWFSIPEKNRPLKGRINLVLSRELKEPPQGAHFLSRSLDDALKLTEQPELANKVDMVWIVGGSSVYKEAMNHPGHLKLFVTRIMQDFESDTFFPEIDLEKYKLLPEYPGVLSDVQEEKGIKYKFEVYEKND

SF-539 = assay: Cytotoxicity against human SF539 cells at 10^-4 M after 48 hrs by SRB assay; format: functional; conditions: SF-539, 48 h, read-out: GI; method in brief: as §2
ACHN = assay: Cytotoxicity against human ACHN cells at 10^-4 M after 48 hrs by SRB assay; format: functional; conditions: read-out: GI; method in brief: as §1
U-251 = assay: Cytotoxicity against human U251 cells at 10^-4 M after 48 hrs by SRB assay; format: functional; conditions: U-251, 48 h, read-out: GI; method in brief: as §2
HCT-15 = assay: Cytotoxicity against human HCT15 cells at 10^-4 M after 48 hrs by SRB assay; format: functional; conditions: HCT-15, 48 h, read-out: GI; method in brief: as §1
NCI-H460 = assay: Cytotoxicity against human NCI-H460 cells assessed as cell growth at 10^-4 M after 48 hrs by alamar blue assay relative to untreated control; format: functional; conditions: NCI-H460, 48 h, read-out: Activity; method in brief: as §3
Thymidylate synthase = Thymidylate synthase (Homo sapiens, UniProt P04818); assay: Competitive inhibition of human thymidylate synthase by spectrophotometry

SMILES	inhibition of growth at 100 µM (HCT-116) [%]	inhibition of growth at 100 µM (A498) [%]	inhibition of growth at 100 µM (PC-3) [%]	growth at 100 µM (MCF7 [1]) [%]	inhibition of growth at 100 µM (SF-295) [%]	inhibition of growth at 100 µM (NCI/ADR-RES) [%]	inhibition of growth at 100 µM [2] [%]	inhibition of growth at 100 µM (COLO 205) [%]	inhibition of growth at 100 µM (SNB-19) [%]	inhibition of growth at 100 µM (SK-MEL-28) [%]	inhibition of growth at 100 µM (SN12C) [%]	inhibition of growth at 100 µM (OVCAR-3) [%]	inhibition of growth at 100 µM [3] [%]	inhibition of growth at 100 µM (LOX IMVI) [%]	inhibition of growth at 100 µM (MOLT-4) [%]	inhibition of growth at 100 µM (IGROV-1) [%]	inhibition of growth at 100 µM (SNB-75) [%]	inhibition of growth at 100 µM (SK-OV-3) [%]	inhibition of growth at 100 µM (MCF7 [4]) [%]	pKi (Dihydrofolate reductase)	also measured
CCN(Cc1nc2cc(C(F)(F)F)ccc2nc1-c1ccccc1)c1ccc(OC)c(OC)c1	199	180	185	1	181	84	162	92	148	112	189	194	76	200	122	178	115	83	86	5.40	inhibition of growth at 100 µM (HL-60(TB)): 153%; inhibition of growth at 100 µM (SK-MEL-2): 172%; inhibition of growth at 100 µM (KM12): 153%; inhibition of growth at 1 µM (CCRF-CEM): < 40%; inhibition of growth at 1 µM (OVCAR-8): 45%; inhibition of growth at 100 µM (SF-539): 176%; inhibition of growth at 100 µM (ACHN): 142%; inhibition of growth at 100 µM (U-251): 198%; inhibition of growth at 100 µM (HCT-15): 171%; growth at 100 µM (NCI-H460): 0%
C#CCN(Cc1nc2cc(C(F)(F)F)ccc2nc1-c1ccccc1)c1ccc(OC(F)(F)F)cc1	99	87	77	17	49	< 40	< 40	73	< 40	< 40	83	88	< 40	102	79	81	< 40	< 40	79	5.40	inhibition of growth at 100 µM (SK-MEL-2): < 40%; inhibition of growth at 100 µM (KM12): 112%; inhibition of growth at 100 µM (SF-539): 161%; inhibition of growth at 100 µM (ACHN): 65%; inhibition of growth at 100 µM (U-251): 70%; inhibition of growth at 100 µM (HCT-15): 47%; growth at 100 µM (NCI-H460): 7%
C#CCN(Cc1nc2cc(C(F)(F)F)ccc2nc1-c1ccccc1)c1ccc(C)cc1	189	157	58	58	150	195	113	177	163	200	135	164	200	178	85	79	180	191	84	5.22	inhibition of growth at 100 µM (HL-60(TB)): 105%; inhibition of growth at 100 µM (SK-MEL-2): 136%; pKi (Thymidylate synthase): 6.29; inhibition of growth at 100 µM (KM12): 161%; inhibition of growth at 1 µM (CCRF-CEM): < 40%; inhibition of growth at 1 µM (OVCAR-8): < 40%; inhibition of growth at 100 µM (SF-539): 77%; inhibition of growth at 100 µM (ACHN): 193%; inhibition of growth at 100 µM (U-251): 181%; inhibition of growth at 100 µM (HCT-15): 181%; growth at 100 µM (NCI-H460): 17%
C#CCN(Cc1nc2cc(C(F)(F)F)ccc2nc1-c1ccccc1)c1ccc(F)c(F)c1	77	78	78	40	74	67	70	75	52	< 40	75	116	< 40	77	82	58	< 40	< 40	94	5.10	inhibition of growth at 100 µM (HL-60(TB)): 79%; pKi (Thymidylate synthase): 5.45; inhibition of growth at 100 µM (SF-539): 96%; inhibition of growth at 100 µM (ACHN): 56%; inhibition of growth at 100 µM (U-251): 59%; inhibition of growth at 100 µM (HCT-15): 82%; growth at 100 µM (NCI-H460): 18%
C#CCN(Cc1nc2cc(C(F)(F)F)ccc2nc1-c1ccccc1)c1ccc(F)cc1	94	104	92	41	68	108	94	126	84	71	102	94	87	101	81	86	54	93	89	5.10	inhibition of growth at 100 µM (HL-60(TB)): 92%; pKi (Thymidylate synthase): 5.62; inhibition of growth at 100 µM (KM12): 124%; inhibition of growth at 100 µM (SF-539): 96%; inhibition of growth at 100 µM (ACHN): 89%; inhibition of growth at 100 µM (U-251): 85%; inhibition of growth at 100 µM (HCT-15): 97%; growth at 100 µM (NCI-H460): 6%
